HCT116 PTEN-null: growth suppression of PTEN-null HCT116, primary screen, cell-based, CellTiter-Glo | HCT116 PTEN-null viability, 60 h; active compounds read low | viability, % at 10 µM | 1.2% of 140,000 active | AID 827, 2007;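 active = viability at or below a set limit, 4 SD under the median of all tested compounds, cut at about 3.7% in these data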;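 also: PTEN knockout HCT116 line with beta catenin targeted HCT116 as companion control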
H69AR inhibit: proliferation blockers of H69AR lung cancer cells, primary screen, cell-based, human, 86K library; H69AR lung tumor viability, ATP luminescence, 72 h; active compounds read low; viability, % at 10 µM; 6% of 85,000 active;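 active = viability at or below 40%; inactive = viability above 40%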;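 also: multidrug resistant small cell line overexpressing MRP-1 efflux transporter; 100% = mean luminescence of untreated control wells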
Fibroblast inh: antiproliferative effect on LL 47 fibroblasts – human, LL 47 cells, CellTiter-Glo luminescence, primary screen; 1.1% of 85,000 active; AID 719, 2007; viability, % at 10 µM; LL 47 human lung fibroblast viability, ATP luminescence; active compounds read low;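 active = viability at or below 50% in the single dose screen; inactive = viability above 50%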;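 also: compound exposure lasted 72 h before the ATP readout; 100% = median luminescence of untreated cell-only wells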
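Test system: LL 47 human lung fibroblasts; Quantity: 1,150 cells/well; Buffer or medium: IMEM plus 15% FBS; Dosing: tenfold compound dosing solution, DMSO at 0.1%; Timing: overnight cell rest, 72 h compound treatment at 37 °C; Detection: ATP-based CellTiter-Glo luminescent readout; Read-out basis: viability percentage against median untreated-cell control; Controls: cell-only wells, no compound.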
bCat KO growth: primary screen for growth suppressors in beta-catenin knockout HCT116 cells (colon tumor, human); HCT116 beta-catenin knockout viability, CellTiter-Glo, 60 h; active compounds read low; viability, % at 10 µM; 1.5% of 140,000 active; AID 818, 2007;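 active = viability at or under a set limit, the compound median less 4 SD, cut at about 6% in these data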;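 also: 0% = Hyamine 1622 control at 20 µM and 100% = untreated cell control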
HUVEC prolif 384: inhibitors of HUVEC proliferation, primary screen, cell-based, 384-well; 1.1% of 86,000 active; CellTiter-Glo luminescence, 72 h; active compounds read low; viability, % at 10 µM (by protocol);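 active = viability at or below 30%; inactive = viability above 30%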;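 also: 100% = median luminescence of DMSO-only cell control wells on each plate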
Active calls of the source: *; . = no result given. The entries come from a sample that favours hits as a whole.

SMILES	HCT116 PTEN-null	H69AR inhibit	Fibroblast inh	bCat KO growth	HUVEC prolif 384
COCCn1c(C)cc(/C=C2/NC(=O)N(c3ccc(Cl)cc3)C2=O)c1C	83.6	.	.	88.7	.
CCN(CC)c1ccc(NC(=O)c2cccc(C)c2OC)c(C)c1	76.0	82.6	89.7	76.3	106.1
O=C(Nc1ccc(Cl)c(Cl)c1)Nc1cc(C(=O)NC2CC2)ccc1Cl	34.9	.	.	41.1	.
CCOc1cc(NC(=O)c2ccco2)c(OCC)cc1NC(=O)c1cc(OC)c(OC)c(OC)c1	96.2	65.5	96.7	93.1	90.3
Cc1cc(C)nc(N2CCC(C(=O)NCC3CCCCC3)CC2)n1	98.5	93.5	102.8	100.6	98.1
CC(C)OCCCN1C(=O)c2[nH]nc(-c3ccccc3O)c2C1c1cccc(Cl)c1 (stereo unspecified)	18.8	6.5*	86.1	40.4	5.7*
O=S(=O)(c1ccc2ccccc2c1)N1CCC(c2nc(-c3ccncc3)no2)CC1	61.0	66.6	100.4	39.6	92.6
COC(=O)c1ccc(NC2(C#N)C(=O)Nc3ccccc32)cc1 (stereo unspecified)	88.2	23.1*	95.2	86.6	86.1
CC(C)(C)c1ccc(C(=O)Nc2cccc3c(=O)[nH][nH]c(=O)c23)cc1	94.2	.	.	94.4	.
CC(=O)Oc1ccc2c(=O)c(Oc3ccccc3)coc2c1OC(C)=O	65.0	.	.	65.7	.
CCN(CC)Cc1ccccc1Sc1ccccc1	95.4	.	.	89.7	.
Cc1ccn2c(-c3csc(NCc4ccccc4)n3)c(C)nc2c1	49.0	21.5*	85.3	50.8	62.8
CCOC(=O)c1ccccc1NS(=O)(=O)c1ccc(C)cc1	21.3	10.6*	87.9	22.8	73.7
O=C(NC1(C(F)(F)F)N=C(c2ccccc2)NC1=O)c1ccccc1 (stereo unspecified)	105.4	.	.	94.8	.
Cc1nnc2sc(-c3ccc(NC(=O)c4ccc(-c5ccc(Cl)cc5Cl)o4)cc3)nn12	.	8.2*	59.1	.	28.4*
COc1cc2c(=O)n(Cc3ccccc3)c(=O)n(CC(=O)C(C)(C)C)c2cc1OC	.	90.0	95.0	.	84.3
C=C(CCC(=O)c1ccccc1)C(=O)c1ccccc1	0.5*	.	.	0.4*	.
COc1ccc(OC)c(-c2csc(N(Cc3ccco3)C(=O)c3cccs3)n2)c1	89.0	8.8*	97.8	85.0	91.8
C=Cn1cc[n+](CC(=O)C(C)(C)C)c1	98.9	.	.	85.6	.
CCCSc1ccc2nc(NC(=O)OC)[nH]c2c1	11.6	19.8*	53.1	8.8	44.7
CCc1ccc(/C=N/n2c(C)cc(C)c(C#N)c2=O)cc1	96.8	.	.	85.2	.
O=C(Nc1ccc2c(c1)OCO2)c1cnn2c(C(F)(F)F)cc(-c3ccco3)nc12	70.2	27.4*	52.8	75.3	66.3
CCOc1ccc2nc(NC(=O)CSc3nnnn3C3CCCCC3)sc2c1	81.2	1.7*	91.3	88.5	79.5
c1ccc2c(c1)CCN(c1nc(CN3CCOCC3)nc3sc4c(c13)CCCC4)C2	54.6	.	.	59.2	.
NC(=O)C1CCN(c2nc(C3CC3)nc3c2nnn3Cc2ccccc2Cl)CC1	82.6	31.1*	94.3	83.5	84.5
SMILES	HCT116 PTEN-null	H69AR inhibit	Fibroblast inh	bCat KO growth	HUVEC prolif 384
Cc1sc2nc(CN3CCCC3)nc(N3CCN(S(=O)(=O)c4cccs4)CC3)c2c1C	38.7	66.9	69.8	33.5	6.4*
CC(C)CCNC(=O)C(c1ccco1)N(C(=O)Cn1nnc2ccccc21)c1ccc2c(c1)OCO2 (stereo unspecified)	3.3*	87.7	100.2	3.1*	95.5
CCNc1ccc(C(=O)OCC(=O)N(Cc2ccccc2)C(C)(C)C)cc1[N+](=O)[O-]	83.2	.	.	82.9	.
CCOC(=O)C1=C(O)/C(=C/c2cn(CC(=O)N3CCCC3)c3ccccc23)SC1=Nc1ccccc1	54.0	11.5*	56.0	65.4	61.0
CC(=O)Oc1cccc(N2C(=O)c3ccc(C(=O)O)cc3C2=O)c1	109.1	2.0*	93.0	107.4	97.2
CC(C)n1c(SCC(=O)Nc2nc3ccccc3s2)nc2c1c(=O)n(C)c(=O)n2C	62.3	29.1*	95.6	72.6	68.8
CCc1nc(SCC(=O)c2cccs2)c2oc3ccccc3c2n1	86.1	87.0	99.8	80.3	104.4
O=C(COC(=O)C1CC1)NCc1ccccc1Cl	102.6	.	.	100.3	.
CCN(CC)c1ccc(NC(=O)COc2ccc(C)cc2)cc1	.	91.4	110.5	.	95.8
O=C(Nn1c(C2CCCCC2)nc2ccccc2c1=O)c1ccc([N+](=O)[O-])cc1	91.9	.	.	89.4	.
CCC(Sc1nc2sc(C(=O)OC)c(C)c2c(=O)n1N)C(=O)N(CC)CC (stereo unspecified)	20.7	18.8*	96.4	52.9	87.0
Cc1nn(C)c(C(=O)Nc2ccc(Cl)c([N+](=O)[O-])c2)c1Cl	89.9	.	.	84.5	.
CC(C)(C)c1ccc(S(=O)(=O)Nc2cccc(C3OCCCO3)c2)cc1	87.1	.	.	86.4	.
O=C(COC(=O)c1cc(-c2cccs2)nc2ccccc12)NCc1ccco1	103.7	89.3	102.9	96.5	91.6
COc1ccc(CN=C(Nc2ccccc2)SC2CC(=O)N(C)C2=O)cc1 (stereo unspecified)	88.6	.	.	85.1	.
CO/N=C\C(=N\Nc1ccc(OC)cc1)C(=O)c1ccccc1	68.7	27.5*	85.7	64.8	65.0
Cn1nc(-c2ccc(C(=O)Nc3cccnc3)cc2)c2ccccc2c1=O	94.1	85.5	107.4	98.0	96.2
CC1CCCC(C)N1CC(O)COCC1COc2ccccc2O1 (stereo unspecified)	93.1	.	.	85.3	.
COc1ccc(NC(=O)CSc2nc3c(c(=O)n2-c2ccccc2)SCC3)c(OC)c1	93.8	8.2*	76.1	83.2	69.8
Cc1cc(C)nc(NC(=O)c2ccc([N+](=O)[O-])o2)n1	3.9	.	.	4.2*	.
COc1cccc(Nc2nc(NCCO)c3ccccc3n2)c1	41.5	.	.	32.6	.
O=C(Nc1ccccc1)c1ccc(NCCN2CCOCC2)c(S(=O)(=O)N2CCOCC2)c1	96.9	68.1	98.3	106.5	93.0
O=c1nccc(NCc2ccco2)[nH]1	93.7	102.8	107.3	90.1	106.7
N#Cc1cnn(-c2ncnc3sc(-c4ccccc4)cc23)c1N	89.3	36.0*	95.7	88.0	73.5
CCc1nc(Nc2ccc3c(c2)OCCO3)c2oc3ccccc3c2n1	59.5	38.3*	88.8	68.2	40.2
O=c1oc2ccccc2cc1-c1nnc(-c2cccc(Br)c2)o1	.	38.3*	106.9	.	98.7
COc1ccccc1N=c1oc2c(OC)cccc2cc1C(=O)NCc1ccco1	7.5	14.7*	85.7	12.4	60.7
O=C(/C=C/Nc1ccc(Cc2ccc(N/C=C/C(=O)C(F)(F)F)cc2)cc1)C(F)(F)F	93.3	.	.	98.0	.
N#Cc1ncc(C(F)(F)F)cc1Sc1ccc(N)cc1	89.0	36.1*	93.8	78.6	89.1
